This note sets out measurements from ChEMBL document CHEMBL2380309, “Design, synthesis, and biological evaluation of new 2'-deoxy-2'-fluoro-4'-triazole cytidine nucleosides as potent antiviral agents” (Eur J Med Chem, 2013).

A short description of data set [1]: Cytotoxicity against human MT2 cells by MTT assay. The data set is classed as cell-based. (Tetrazolium dyes change colour on reduction, which living cells bring about.)
Data set [2] deals with Human immunodeficiency virus 1. The experiment in a line: Antiviral activity against HIV1 expressing VSV glycoprotein plasmid infected in human 293T cells treated 15 mins before viral infection measured after 48 hrs by luciferase reporter gene assay. Format: functional, organism-based. As to conditions: Human immunodeficiency virus 1, HEK-293T. In outline: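 293T cells plated 6×10⁴/well one hour before infection. Compound preincubated 15 min, then VSVG-pseudotyped env-deficient HIV-1 (pNL4-3.luc.R-E-, from Ca₃(PO₄)₂ co-transfection of 293T) added. Solvent-only control. After 48 h, cells lysed and luciferase activity read by luminometer. EC50 is the mean of at least two independent determinations.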
A general note: Reporter assays use an easily measured gene product as a stand-in for the process of interest.

Data set [3] can be described thus: Cytotoxicity against human HepG2.2.15 cells after 3 days by MTT assay. Format: cell-based, HepG2 2.2.15. In outline: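 HepG2.2.15 cells, kept in RPMI 1640 with 10% FBS and G418 at 37°C under 5% CO2, were seeded at 1×10⁵ cells/well and cultured 24 h. They were then exposed to four compound concentrations (5 wells each) for 3 days, with drug-free cells as control. MTT (5 mg/mL) was added for 4 h at 37°C, formazan dissolved in DMSO, and A490 read. Survival was expressed as % of control, and CC50 was taken by Reed-Muench from at least two independent determinations.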

In data set [4] the test system is Hepatitis B virus. The experiment in a line: Antiviral activity against HBV infected in human HepG2.2.15 assessed as reduction of viral s-antigen production […] by ELISA. The data set is classed as functional, organism-based. As to conditions: HepG2 2.2.15. A general note: ELISA stands for enzyme-linked immunosorbent assay.
The test system of data set [5] is Hepatitis B virus. The experiment in a line: Antiviral activity against HBV infected in human HepG2.2.15 assessed as reduction of viral e-antigen production […] by ELISA. To be noted: HepG2 2.2.15. The data set is classed as functional, organism-based.
Data set [6] can be described thus: Selectivity index, ratio of CC50 for human HepG2.2.15 cells to EC50 for HBV infected in human HepG2.2.15 assessed as reduction of viral s-antigen production.
Data set [7] is described as follows: Selectivity index, ratio of CC50 for human MT2 cells to EC50 for HIV1. The data set is classed as toxicity, cell-based. As to conditions: read-out: Ratio CC50/EC50.
A short description of data set [8]: Selectivity index, ratio of CC50 for human HepG2.2.15 cells to EC50 for HBV infected in human HepG2.2.15 assessed as reduction of viral e-antigen production.

In general, CC50 refers to the concentration that lowers cell viability or growth by half. The low end stands for harm at low concentration, the high end for better tolerance by the cells. In general, EC50 refers to the concentration needed to bring the measured effect to its halfway point. For the compound `CCCCc1cn([C@]2(CO)O[C@@H](n3ccc(N)nc3=O)[C@@H](F)[C@@H]2O)nn1`, in data set [1], the CC50 is not below 25000 nM. Besides, it took 300 nM to reach a half-maximal effect in data set [2] (EC50).

Take `Nc1ccn([C@@H]2O[C@@](CO)(n3cc(C4CC4)nn3)[C@@H](O)[C@@H]2F)c(=O)n1`: in data set [1], the 50% cytotoxic concentration (CC50) is not below 25000 nM. Further, it took 834000 nM to reach half-maximal cytotoxicity in data set [3] (CC50 at 72 h). For the same compound, the EC50 in data set [4] worked out at 120 nM; in data set [2], 600 nM; in data set [5] it was 1000 nM.

`Cc1ccc(-c2cn([C@]3(CO)O[C@@H](n4ccc(N)nc4=O)[C@@H](F)[C@@H]3O)nn2)cc1` returned a CC50 in data set [1] not below 25000 nM. Further, in data set [3], half-maximal cytotoxicity (CC50 at 72 h) was put at 498000 nM. Besides, in data set [6], the “Ratio CC50/EC50” value was determined as 49800. Besides, the EC50 in data set [4] is 10 nM; in data set [2], 3700 nM; in data set [5], more than 1000 nM.

In the case of `Nc1ccn([C@@H]2O[C@@](CO)(n3cc(C4(O)CCCC4)nn3)[C@@H](O)[C@@H]2F)c(=O)n1`, in data set [1], the CC50 is not below 25000 nM. This compound also displayed an EC50 in data set [2] of 1300 nM.

`Cc1cn([C@H]2C[C@H](N=[N+]=[N-])[C@@H](CO)O2)c(=O)[nH]c1=O` [ZIDOVUDINE] showed a CC50 in data set [1] not below 25000 nM. Moreover, in data set [2], the midpoint of the response, the EC50, lay at 84 nM.

For the compound `Nc1ccn([C@@H]2O[C@@](CO)(n3ccnn3)[C@@H](O)[C@@H]2F)c(=O)n1`, in data set [1], the CC50 is not below 25000 nM. A half-maximal response in data set [2] (EC50) required 90 nM. Moreover, in data set [7], the selectivity ratio is more than 278.

Turning to `Nc1ccn([C@@H]2O[C@@](CO)(n3cc(CC4CCCCC4)nn3)[C@@H](O)[C@@H]2F)c(=O)n1`, the CC50 in data set [1] was not below 25000 nM. The compound further came in with an EC50 in data set [2] of 4800 nM.

On to `CC(C)(C)c1cn([C@]2(CO)O[C@@H](n3ccc(N)nc3=O)[C@@H](F)[C@@H]2O)nn1`, for which the CC50 in data set [1] is not below 25000 nM. This compound yielded an EC50 in data set [2] of 80 nM. Moreover, the selectivity ratio in data set [7] is more than 278.

`[N-]=[N+]=N[C@]1(CO)O[C@@H](n2ccc(N)nc2=O)[C@@H](F)[C@@H]1O` [RO-0622]: the CC50 in data set [1] was more than 10000 nM. Also, the EC50 in data set [2] came out at 0.3 nM.

With `CCc1ccc(-c2cn([C@]3(CO)O[C@@H](n4ccc(N)nc4=O)[C@@H](F)[C@@H]3O)nn2)cc1`, the CC50 in data set [1] is not below 25000 nM. This compound showed an EC50 in data set [2] of 600 nM.

`Nc1ccn([C@@H]2O[C@@](CO)(n3cc(-c4ccccc4)nn3)[C@@H](O)[C@@H]2F)c(=O)n1` came in with a CC50 in data set [1] not below 25000 nM. Half-maximal cytotoxicity in data set [3] (CC50 at 72 h) was put at 566000 nM. Besides, the EC50 in data set [4] is 100 nM; in data set [2], 83 nM; in data set [5], 250 nM. Further, the “Ratio CC50/EC50” value in data set [8] is listed as 2264. Besides, the selectivity ratio in data set [7] was more than 278.
